A selection: hits, their analogues and other compounds. The true share with any hit is near 1.9%.
beta cell repl: inducers of beta-cell replication in MIN6 cells. AID 2380. proliferation, % at 10 µM. 330,000 compounds, 0.29% hits. MIN6 cells proliferation, ATPlite luminescence, 48 h; cells starved in 0.2% serum; 100% = growth in 10% serum;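 active = compounds whose signal lies at least 3.5 SD above the mean of all wells on their plate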;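 also: 0% = DMSO-treated cells in low-serum medium and 100% = 10% serum control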
V-ATPase pHluor: alters yeast V-ATPase proton transport; S. cerevisiae, pHLuorin cytosolic pH fluorescence; response, % at 10 µM; 350,000 compounds, 0.37% hits; AID 504577; in the data active = response mostly above about 7.3%, no sharp cut-off; inactive = mostly below about 5.4%; also: actives read high
Rce1 inhib: blocks yeast Ras-converting enzyme | Q03530 | yeast membranes, quenched prenylated peptide cleavage fluorescence | calls only | 290,000 compounds, 0.27% hits | AID 2563;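 active = fall in fluorescence gain of 50% or more versus controls, with final raw signal at or below 3038400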;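 also: plate controls were neutral control wells for no effect and wells lacking membranes for full effect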
Target sequence (Q03530 whole entry, looked up): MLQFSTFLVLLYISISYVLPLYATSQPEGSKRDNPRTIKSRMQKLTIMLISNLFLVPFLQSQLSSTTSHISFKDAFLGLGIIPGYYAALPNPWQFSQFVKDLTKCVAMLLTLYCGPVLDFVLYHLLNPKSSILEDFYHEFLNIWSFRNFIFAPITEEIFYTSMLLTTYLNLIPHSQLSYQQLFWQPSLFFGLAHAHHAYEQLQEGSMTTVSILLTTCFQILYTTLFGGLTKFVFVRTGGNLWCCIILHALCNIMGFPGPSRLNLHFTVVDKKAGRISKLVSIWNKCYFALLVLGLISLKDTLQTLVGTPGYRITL
CR mimetic SO: lowers age-related superoxide in aged yeast cells | superoxide response (% of plate mean), % at 10 µM | S. cerevisiae aged cells, superoxide DHE fluorescence; hits give low values | 330,000 compounds, 0.18% hits;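 active = superoxide response under a set limit, about three screen SD below normal, cut at about 65% in these data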;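 also: yeast aged for seven days with compound at 30 °C before DHE staining; 100% = average MFI of all compound-treated wells on the plate with controls excluded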
proKLK7 act: activates the human kallikrein-7 zymogen | P49862 | purified proKLK7, EDANS-DABCYL substrate fluorescence; 100% is mature enzyme control, 0% vehicle | activation, % at 7 µM | 370,000 compounds, 0.9% hits;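 active = activation above the mean of all tested compounds plus 3 SD, computed per campaign excluding outliers beyond control limits, cut at about 13% in these data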
Target sequence (P49862 whole entry, looked up): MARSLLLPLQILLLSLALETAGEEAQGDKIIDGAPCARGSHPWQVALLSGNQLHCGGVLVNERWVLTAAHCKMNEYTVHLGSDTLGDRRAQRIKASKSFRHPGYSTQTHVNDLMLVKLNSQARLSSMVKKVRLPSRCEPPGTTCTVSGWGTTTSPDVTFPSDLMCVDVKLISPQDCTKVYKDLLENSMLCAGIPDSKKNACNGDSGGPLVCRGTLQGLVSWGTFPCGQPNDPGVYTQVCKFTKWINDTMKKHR
T cell modulator: T cell immune modulation candidate; 2C CD8+ T cell-vesicle binding, flow cytometry; hits give low values; response (vesicle binding), % at 7 µM; 330,000 compounds, 0.068% hits;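 active = response, share of CD8 T cells binding vesicles, and their 90th percentile fluorescence all below set limits, cut at about 80% in these data, passing the limit was not always enough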;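 also: values below 100% mean blocked vesicle binding to the CD8+ T cells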
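Also added: QL9-peptide-loaded Drosophila micro-vesicles bearing Ld, ICAM-1 and B7-1; Test system: purified 2C TCR transgenic mouse naive CD8+ T cells; Measured by: cytometric PE anti-B7-1 and Alexa647 anti-CD8 signals after 1% paraformaldehyde fixation; Timing: binding step 1.5 h, 37 °C, antibody labelling 20 min, ice.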
V-ATPase pH SP: regulators of yeast V-ATPase proton transport; shares compounds with V-ATPase pHluor; S. cerevisiae pHLuorin cytosolic pH; response, % at 10 µM; 980 compounds, 2% hits; in the data active = response above about 24%;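 also: plate controls were vehicle wells for no effect and positive control wells for full effect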
The depositor's hits bear a star; i = inactive; ? = inconclusive; / = no result given.

SMILES	beta cell repl	V-ATPase pHluor	Rce1 inhib	CR mimetic SO	proKLK7 act	T cell modulator	V-ATPase pH SP
Nc1ccccc1NC1=CC(=O)CC(c2ccco2)C1 (stereo unspecified)	-2.0	10.7*	i	96.7	-0.3	207.9	0.9
CCCN(C(=O)COC(=O)CCC(=O)c1ccccc1)c1c(N)n(Cc2ccccc2)c(=O)[nH]c1=O	/	9.1*	/	/	0.4	/	-0.9
COC(=O)[C@@]12C[C@@H](CC(=O)NCc3ccc(C)o3)C(=O)N(CCc3ccc(OC)c(OC)c3)C1=CCC(C)(C)C2	/	/	/	/	0.2	/	/
Cc1ccc(NC(=O)CN2CCN(c3ccccn3)CC2)cc1S(=O)(=O)N(C)C	-2.2	-2.4	i	96.5	-0.7	229.3	/
CCOC(=O)Cn1c(=O)c(-c2ccccc2N)nc2ccccc21	-1.2	-3.1	i	89.4	0.1	299.0	0.1
CC1(C)CC(=O)C(C=Nc2cccnc2)=C(O)C1	-2.8	-7.0	i	100.8	-0.4	324.8	/
CCN(C[C@H]1N[C@@](CC)(C(=O)OC)[C@H]2C(=O)N(C)C(=O)[C@@H]12)C(=O)NC(C)C	-2.0	-0.9	/	108.1	-0.1	212.7	/
COc1ccc(/C=C/C(=O)Nc2ccc(S(=O)(=O)Nc3onc(C)c3C)cc2)cc1OC	-0.1	6.4	i	113.5	2.3	435.8	/
O=C1NCCCN1Cc1ccc(Cl)cc1	-4.7	1.9	i	86.4	-0.3	182.3	/
NC(=O)COc1ccc(=O)n(-c2ccccc2)n1	-1.7	-0.5	i	92.8	-0.4	650.9	/
CCOc1ccc(CCNC(=O)COC(=O)c2ccc(S(C)(=O)=O)cc2)cc1OCC	2.7	14.9*	i	85.5	0.5	381.1	-0.2
CC1OC2(C)OC(=N)C1(C#N)C(C#N)(C#N)C2c1ccccc1 (stereo unspecified)	-2.4	-0.1	i	79.0	-5.6	271.6	/
COc1ccc(C(=O)N/C(=C/c2ccco2)C(=O)N2CCCCCC2)cc1	-2.3	1.1	i	105.0	0.4	0.0	/
Cc1noc(NS(=O)(=O)c2ccc(NC(=O)/C=C/c3ccccc3)cc2)c1C	1.5	13.0*	/	104.4	-0.7	154.9	4.0
COc1ccccc1Oc1ccc(NC(=O)Cc2ccccc2)cc1	-1.9	1.6	i	92.0	0.3	i	/
c1ccc(CSc2nnc(SCc3ccccn3)s2)nc1	2.6	11.1*	i	94.3	0.3	387.2	-0.5
CC1=CC2=NC(=O)CC(C)(C(=O)N(CC(=O)NC3CCCC3)Cc3ccc(Cl)cc3)N2C=C1 (stereo unspecified)	-0.6	-0.7	i	99.7	0.7	336.8	/
COc1ccc(CCNc2nc(-c3ccco3)cc(C(F)(F)F)n2)cc1OC	-0.1	11.1*	/	105.8	0.5	206.2	1.5
COc1ccc(OCc2nn3c(-c4ccccn4)nnc3s2)cc1	0.2	9.5*	i	123.4	-0.5	357.0	1.7
CCN(C(=O)COC(=O)c1cc(-c2ccccc2)nc2ccc(Br)cc12)C1CCS(=O)(=O)C1 (stereo unspecified)	0.5	10.0*	i	107.5	-0.5	240.6	-1.0
COc1ccc(N(CC(=O)NCCC2=CCCCC2)S(=O)(=O)c2ccccc2)cc1OC	0.2	14.3*	i	103.7	0.3	337.2	-1.1
C[C@@H]1C=C[C@](Cc2ccccc2)(C(=O)NCC2CC2)N1C(=O)c1ccccc1	0.6	10.6*	i	104.8	-0.2	0.0	-0.1
COc1ccc(-c2cc(C(=O)NCCCn3ccnc3)no2)cc1OC	-1.2	11.8*	i	100.0	0.0	152.0	-0.8
CN1CCCC1CCNc1ccc2sc3ccccc3c(=O)c2c1 (stereo unspecified)	-8.0	-0.2	i	91.4	-0.3	i	/
O=C(O)C(=Cc1ccc([N+](=O)[O-])cc1)c1ccccc1	/	/	/	/	-0.5	/	/
SMILES	beta cell repl	V-ATPase pHluor	Rce1 inhib	CR mimetic SO	proKLK7 act	T cell modulator	V-ATPase pH SP
COC(=O)[C@]12C[C@H](CC(=O)NCc3ccccc3)C(=O)N(CCc3ccc(OC)c(OC)c3)C1=C[C@H](C(C)C)O[C@@H]2C1CC1	/	/	/	/	0.1	/	/
O=S1(=O)c2ccc(Br)cc2OC[C@H](Cc2ccccc2)N1Cc1cn(Cc2ccc(F)cc2)nn1	/	/	/	/	0.7	/	/
CCn1cc(Br)c(C(=O)Nc2nccs2)n1	-2.7	10.0*	i	86.1	0.0	369.6	0.4
Cc1cc(=O)oc2c3c(cc(OCC(=O)Nc4ccc(CCO)cc4)c12)OC(C)(C)CC3	-1.6	-0.7	i	138.7	-37.8	232.4	/
Cc1ccc2cc3cc(C(=O)NCCCN4CCCC4)oc3nc2c1	-4.0	-1.6	?	111.8	11.2	612.4	/
O=C(CCCN1C(=O)/C(=C/c2ccccc2Cl)SC1=S)NNC(=O)c1ccccc1Cl	-1.1	10.4*	i	98.0	-1.1	413.7	4.2
CCCNC(=O)c1c(N)n(-c2cccc(OC)c2)c2nc3ccccc3nc12	-5.3	5.3	i	93.9	-40.3	378.9	/
COC(=O)N/N=C/c1cn(Cc2ccccc2F)c2ccccc12	0.3	10.0*	/	95.2	0.1	334.0	1.8
CN(CC(=O)Nc1cc(S(=O)(=O)N2CCOCC2)ccc1Cl)C1CCS(=O)(=O)C1 (stereo unspecified)	1.3	7.6*	i	115.9	0.2	337.0	4.0
COc1ccc2c(CC(=O)N[C@@H](Cc3ccccc3)C(=O)O)cc(=O)oc2c1C	-1.1	0.9	i	102.9	6.5	245.4	/
Cc1ccc(-c2nnc(Nc3ccc(CC(N)=O)cc3)c3ccccc23)cc1S(=O)(=O)NCC1CCCO1 (stereo unspecified)	-0.5	-3.0	i	92.0	4.2	335.4	/
O=C(Nc1ccc(Cl)c(Cl)c1)OCc1cnc(Cl)s1	-2.9	1.8	i	103.8	-0.3	762.2	/
Cn1c(SCC(=O)Nc2ccccc2)nc(O)cc1=O	-2.7	8.9*	i	103.6	0.6	325.9	-1.4
COc1cc(CN2CCNC(=O)C2CC(=O)NCCCC2CCCC2)cc(OC)c1 (stereo unspecified)	-1.9	2.1	i	118.3	0.5	503.1	/
COc1ccccc1CN1CC(C(=O)NCCCc2ccc(F)cc2)CCC1=O (stereo unspecified)	-5.7	12.6*	i	92.6	-0.3	208.1	0.1
COC(C/C=C\[C@H](O)[C@@H](C)OCc1ccccc1)OC	0.3	-8.3	i	84.6	0.5	270.1	/
COc1ccccc1-c1cc(C(F)(F)F)n2ncc(C(=O)N3CCc4ccccc4C3)c2n1	-6.1	2.5	i	84.2	-2.6	327.1	/
CCCS(=O)(=O)NC(=O)C1(C)CCCN(C(=O)c2sccc2C)C1 (stereo unspecified)	/	/	/	/	-0.5	/	/
NS(=O)(=O)c1ccc(CCNS(=O)(=O)c2ccc3c(c2)NC(=O)CO3)cc1	-0.1	9.4*	i	124.2	-0.4	310.2	1.9
CC(C)N1Cc2nnn(Cc3ccccc3)c2-c2cc(F)ccc2S1(=O)=O	/	/	/	/	-0.4	/	/

Screening data: PubChem, several laboratories
